Experimental data reported in ChEMBL document CHEMBL3091303, “1,3-Dialkyl-substituted tetrahydropyrimido[1,2-f]purine-2,4-diones as multiple target drugs for the potential treatment of neurodegenerative diseases” (Bioorg Med Chem, 2013).

Experiments:
Adenosine receptor A2a [1] = molecular target: T1, Adenosine receptor A2a (Rattus norvegicus, UniProt P30543); experiment: Displacement of [3H]MSX-2 from adenosine A2A receptor in rat brain striatum; type: tissue-based
[2] = Ratio of Ki for human adenosine A1 receptor to Ki for adenosine A1 receptor in rat brain cortex; type: tissue-based
Adenosine receptor A3 [3] = molecular target: T2, Adenosine receptor A3 (Homo sapiens, UniProt P0DMS8); experiment: Displacement of [3H]PSB-11 from human adenosine A3 receptor expressed in CHO cells; type: cell-based
T2 sequence (P0DMS8 whole entry): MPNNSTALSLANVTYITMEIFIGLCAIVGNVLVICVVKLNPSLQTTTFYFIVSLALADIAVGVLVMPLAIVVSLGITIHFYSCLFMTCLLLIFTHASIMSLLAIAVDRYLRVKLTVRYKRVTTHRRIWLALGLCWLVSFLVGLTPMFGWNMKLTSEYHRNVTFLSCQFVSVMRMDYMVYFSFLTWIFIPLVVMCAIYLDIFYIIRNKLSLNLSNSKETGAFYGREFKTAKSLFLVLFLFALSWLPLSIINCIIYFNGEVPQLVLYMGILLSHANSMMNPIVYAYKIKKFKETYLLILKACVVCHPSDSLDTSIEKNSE

[4] = molecular target: T3, Adenosine receptor A3 (Homo sapiens) (UniProt P0DMS8); experiment: Displacement of [3H]PSB-11 from human adenosine A3 receptor expressed in CHO cells relative to control; type: cell-based; parameters: concentration or dose not given beside the values; conditions: concentration not given here
T3 sequence (whole entry): T2 sequence (P0DMS8 whole entry)

[5] = molecular target: T4, MAO-B (amine oxidase [flavin-containing] B) (Homo sapiens, UniProt P27338); experiment: Inhibition of human MAO-B at 10 uM relative to control
T4 sequence (P27338 whole entry): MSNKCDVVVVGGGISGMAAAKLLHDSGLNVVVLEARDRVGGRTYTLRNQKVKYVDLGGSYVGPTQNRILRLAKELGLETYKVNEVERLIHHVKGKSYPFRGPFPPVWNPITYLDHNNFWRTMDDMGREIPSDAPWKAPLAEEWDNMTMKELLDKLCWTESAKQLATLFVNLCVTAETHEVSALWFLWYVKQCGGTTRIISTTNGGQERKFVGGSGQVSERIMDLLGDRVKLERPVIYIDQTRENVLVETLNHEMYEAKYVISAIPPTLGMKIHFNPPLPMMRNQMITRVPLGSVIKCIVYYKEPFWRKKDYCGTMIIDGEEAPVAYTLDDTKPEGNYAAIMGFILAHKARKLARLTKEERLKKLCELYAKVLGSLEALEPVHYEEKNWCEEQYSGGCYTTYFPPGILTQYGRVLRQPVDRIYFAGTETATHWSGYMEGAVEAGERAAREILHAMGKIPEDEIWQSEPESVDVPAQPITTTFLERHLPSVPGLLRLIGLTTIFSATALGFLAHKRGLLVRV
Procedure, shortened: (§1)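 Human MAO-A and MAO-B inhibition, screened first at a test concentration of 10 µM.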

Adenosine receptor A1 [6] = molecular target: T5, Adenosine receptor A1 (Homo sapiens, UniProt P30542); experiment: Displacement of [3H]CCPA from human adenosine A1 receptor expressed in CHO cells; type: cell-based
T5 sequence (P30542 whole entry): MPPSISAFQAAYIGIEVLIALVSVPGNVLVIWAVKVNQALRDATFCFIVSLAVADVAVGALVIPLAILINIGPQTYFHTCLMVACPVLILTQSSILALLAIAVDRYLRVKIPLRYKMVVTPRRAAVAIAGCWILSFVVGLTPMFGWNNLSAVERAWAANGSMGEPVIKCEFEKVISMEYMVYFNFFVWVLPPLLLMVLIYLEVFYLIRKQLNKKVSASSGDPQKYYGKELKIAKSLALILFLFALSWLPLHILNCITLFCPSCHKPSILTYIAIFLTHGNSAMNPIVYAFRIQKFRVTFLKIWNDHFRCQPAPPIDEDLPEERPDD
Procedure, shortened: (§2)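 Radioligand binding to human receptors recombinantly expressed in Chinese hamster ovary (CHO) cells. Results are Ki, or % inhibition of radioligand binding at the indicated concentration.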

Adenosine receptor A1 [7] = molecular target: T6, Adenosine receptor A1 (Rattus norvegicus, UniProt P25099); experiment: Displacement of [3H]CCPA from adenosine A1 receptor in rat brain cortex; type: tissue-based
T6 sequence (P25099 whole entry): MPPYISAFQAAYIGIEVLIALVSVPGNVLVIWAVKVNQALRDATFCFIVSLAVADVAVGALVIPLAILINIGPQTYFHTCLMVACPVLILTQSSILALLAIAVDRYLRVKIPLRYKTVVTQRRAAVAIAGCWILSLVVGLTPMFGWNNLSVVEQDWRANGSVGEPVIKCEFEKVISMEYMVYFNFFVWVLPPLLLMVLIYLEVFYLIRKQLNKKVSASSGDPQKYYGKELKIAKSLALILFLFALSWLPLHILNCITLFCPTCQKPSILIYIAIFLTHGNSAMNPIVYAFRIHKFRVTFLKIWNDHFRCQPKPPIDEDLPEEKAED
Procedure, shortened: (§3)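 Radioligand binding to rat A1 receptors in rat brain cortical membrane preparations. Values are given as Ki, or as % inhibition of radioligand binding at the indicated concentration.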

[8] = molecular target: T7, Amine oxidase [flavin-containing] B (Homo sapiens, UniProt P27338); experiment: Inhibition of human MAO-B
T7 sequence (P27338 whole entry): T4 sequence (P27338 whole entry)

Adenosine receptor A2b [9] = molecular target: T8, Adenosine receptor A2b (Homo sapiens, UniProt P29275); experiment: Displacement of [3H]PSB-603 from human adenosine A2B receptor
T8 sequence (P29275 whole entry): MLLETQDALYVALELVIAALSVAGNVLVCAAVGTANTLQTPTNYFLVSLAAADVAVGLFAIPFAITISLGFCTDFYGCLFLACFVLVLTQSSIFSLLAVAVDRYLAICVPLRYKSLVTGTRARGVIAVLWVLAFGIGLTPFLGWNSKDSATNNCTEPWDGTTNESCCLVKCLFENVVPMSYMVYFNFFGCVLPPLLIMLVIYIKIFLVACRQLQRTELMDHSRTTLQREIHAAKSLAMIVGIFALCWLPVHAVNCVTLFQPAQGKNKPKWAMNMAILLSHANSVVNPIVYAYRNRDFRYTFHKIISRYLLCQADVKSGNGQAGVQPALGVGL

[10] = molecular target: T9, Adenosine receptor A2b (Homo sapiens) (UniProt P29275); experiment: Displacement of [3H]PSB-603 from human adenosine A2B receptor relative to control; parameters: concentration or dose not given beside the values; conditions: concentration not given here
T9 sequence (whole entry): T8 sequence (P29275 whole entry)

[11] = molecular target: T10, Adenosine receptor A1 (Homo sapiens) (UniProt P30542); experiment: Displacement of [3H]CCPA from human adenosine A1 receptor expressed in CHO cells relative to control; type: cell-based; conditions: concentration not given here; procedure, shortened: as §2
T10 sequence (whole entry): T5 sequence (P30542 whole entry)

[12] = molecular target: T11, MAO-A (amine oxidase [flavin-containing] A) (Homo sapiens, UniProt P21397); experiment: Inhibition of human MAO-A at 10 uM relative to control; procedure, shortened: as §1
T11 sequence (P21397 whole entry): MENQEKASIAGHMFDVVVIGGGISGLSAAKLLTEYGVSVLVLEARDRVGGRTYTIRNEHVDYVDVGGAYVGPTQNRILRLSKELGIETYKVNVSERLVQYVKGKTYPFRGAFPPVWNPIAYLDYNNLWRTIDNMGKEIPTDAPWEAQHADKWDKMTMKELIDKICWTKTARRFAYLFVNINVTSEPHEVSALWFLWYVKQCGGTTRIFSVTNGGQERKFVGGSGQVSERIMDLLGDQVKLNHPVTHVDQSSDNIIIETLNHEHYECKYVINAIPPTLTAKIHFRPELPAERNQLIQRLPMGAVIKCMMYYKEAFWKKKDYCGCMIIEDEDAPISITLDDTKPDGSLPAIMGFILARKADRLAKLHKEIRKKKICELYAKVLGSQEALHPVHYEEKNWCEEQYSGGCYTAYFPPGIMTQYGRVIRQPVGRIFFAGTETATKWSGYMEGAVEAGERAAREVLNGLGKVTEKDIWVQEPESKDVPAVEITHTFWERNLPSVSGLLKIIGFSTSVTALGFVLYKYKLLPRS

[13] = molecular target: T12, Amine oxidase [flavin-containing] A (Homo sapiens, UniProt P21397); experiment: Inhibition of human MAO-A; procedure, shortened: as §1
T12 sequence (P21397 whole entry): T11 sequence (P21397 whole entry)

[14] = molecular target: T13, Adenosine receptor A1 (Rattus norvegicus) (UniProt P25099); experiment: Displacement of [3H]CCPA from adenosine A1 receptor in rat brain cortex relative to control; type: tissue-based; parameters: concentration or dose not given beside the values; conditions: concentration not given here; procedure, shortened: as §3
T13 sequence (whole entry): T6 sequence (P25099 whole entry)

Adenosine receptor A2a [15] = molecular target: T14, Adenosine receptor A2a (Homo sapiens, UniProt P29274); experiment: Binding affinity to human adenosine A2A receptor
Adenosine receptor A3 [16] = molecular target: T2, Adenosine receptor A3; experiment: Binding affinity to human adenosine A3 receptor
Adenosine receptor A2a [17] = molecular target: T14, Adenosine receptor A2a; experiment: Displacement of [3H]MSX-2 from human adenosine A2A receptor expressed in CHO cells; type: cell-based; procedure, shortened: as §2
Adenosine receptor A1 [18] = molecular target: T5, Adenosine receptor A1; experiment: Binding affinity to human adenosine A1 receptor
Adenosine receptor A2a [19] = molecular target: T1, Adenosine receptor A2a; experiment: Binding affinity to rat adenosine A2A receptor
Adenosine receptor A2b [20] = molecular target: T8, Adenosine receptor A2b; experiment: Binding affinity to human adenosine A2B receptor
Adenosine receptor A1 [21] = molecular target: T6, Adenosine receptor A1; experiment: Binding affinity to rat adenosine A1 receptor
[22] = molecular target: Adenosine receptor A2a (Rattus norvegicus) (UniProt P30543); experiment: Displacement of [3H]MSX-2 from adenosine A2A receptor in rat brain striatum relative to control; type: tissue-based; parameters: concentration or dose not given beside the values; conditions: concentration not given here
Procedure, shortened: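 Radioligand binding to rat A2A receptors in rat brain striatal membrane preparations, reported as % inhibition of radioligand binding at the indicated concentration.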

Adenosine receptor A3 [23] = molecular target: T15, Adenosine receptor A3 (Rattus norvegicus, UniProt P28647); experiment: Binding affinity to rat adenosine A3 receptor
T15 sequence (P28647 whole entry): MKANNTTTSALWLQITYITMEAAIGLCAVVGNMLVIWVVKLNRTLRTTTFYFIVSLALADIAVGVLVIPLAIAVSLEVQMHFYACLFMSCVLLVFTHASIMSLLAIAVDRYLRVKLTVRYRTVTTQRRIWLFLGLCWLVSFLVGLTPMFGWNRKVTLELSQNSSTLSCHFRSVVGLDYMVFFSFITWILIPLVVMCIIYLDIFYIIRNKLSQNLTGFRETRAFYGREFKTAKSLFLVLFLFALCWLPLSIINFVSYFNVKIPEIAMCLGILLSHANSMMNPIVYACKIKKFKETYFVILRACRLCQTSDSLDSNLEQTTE

T1 sequence (P30543 whole entry): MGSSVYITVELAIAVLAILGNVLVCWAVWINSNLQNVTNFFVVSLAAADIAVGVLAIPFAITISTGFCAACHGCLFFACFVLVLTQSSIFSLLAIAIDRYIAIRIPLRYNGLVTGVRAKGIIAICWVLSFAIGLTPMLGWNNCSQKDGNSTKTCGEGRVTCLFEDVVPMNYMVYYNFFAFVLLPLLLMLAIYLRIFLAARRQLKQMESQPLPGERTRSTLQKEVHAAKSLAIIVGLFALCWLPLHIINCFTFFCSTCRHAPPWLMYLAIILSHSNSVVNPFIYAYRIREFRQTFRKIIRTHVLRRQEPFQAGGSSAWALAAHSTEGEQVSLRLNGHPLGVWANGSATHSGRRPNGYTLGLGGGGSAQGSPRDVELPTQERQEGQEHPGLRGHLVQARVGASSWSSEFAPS
T14 sequence (P29274 whole entry): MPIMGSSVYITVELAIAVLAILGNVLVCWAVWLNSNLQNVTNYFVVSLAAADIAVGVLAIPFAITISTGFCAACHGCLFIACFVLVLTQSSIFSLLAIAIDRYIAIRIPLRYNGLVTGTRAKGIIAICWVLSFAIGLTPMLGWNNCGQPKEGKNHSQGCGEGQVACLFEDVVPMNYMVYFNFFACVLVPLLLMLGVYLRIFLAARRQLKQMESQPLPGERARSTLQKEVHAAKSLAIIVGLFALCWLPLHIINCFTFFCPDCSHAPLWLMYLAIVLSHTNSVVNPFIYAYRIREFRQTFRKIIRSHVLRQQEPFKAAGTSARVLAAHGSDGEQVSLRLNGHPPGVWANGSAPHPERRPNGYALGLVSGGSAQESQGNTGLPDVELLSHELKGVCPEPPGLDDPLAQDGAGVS
Chain of Adenosine receptor A2a (Rattus norvegicus) (P30543 whole entry): as the sequence (P30543 whole entry) above

SMILES | Ki (Adenosine receptor A2a [1]) [µM] | Ki (Adenosine receptor A3 [3]) [µM] | inhibition [4] [%] | inhibition at 10 µM [5] [%] | Ki (Adenosine receptor A1 [6]) [µM] | Ki (Adenosine receptor A1 [7]) [µM] | IC50 [8] [µM] | Ki (Adenosine receptor A2b [9]) [µM] | inhibition [10] [%] | inhibition at 10 µM [12] [%] | IC50 [13] [µM] | inhibition [14] [%] | Ki (Adenosine receptor A2a [19]) [µM] | Ki (Adenosine receptor A1 [21]) [µM] | further results
Cn1c(=O)c2c(nc3n2CCCN3Cc2ccc(Cl)cc2)n(C)c1=O | 7.23 | > 10 | 36 |  | > 10 | > 25 | 0.218 | > 1 | 1 | 14 | > 10 | 27 |  |  | inhibition [11]: 29%
Cn1c(=O)c2c(nc3n2CCCN3CC(=O)N2CCN(c3ccc(Cl)cc3)CC2)n(C)c1=O | > 10 | > 1 | 24 | 60 |  | > 1.5 | 2.2 | > 1 | -7 | 13 | > 10 | 0 |  |  | inhibition [22]: 39%
C#CCn1c(=O)c2c(ncn2C)n(C)c1=O | 5.6 | > 10 |  |  |  | 11 | > 10 |  |  | 3 | > 10 |  | 5.6 | 11 | Ki (Adenosine receptor A3 [23]): > 10 µM

The next lines start with results.

Ki (Adenosine receptor A2a [1]) [µM] | Ki (Adenosine receptor A3 [3]) [µM] | inhibition [4] [%] | inhibition at 10 µM [5] [%] | Ki (Adenosine receptor A1 [6]) [µM] | Ki (Adenosine receptor A1 [7]) [µM] | IC50 [8] [µM] | Ki (Adenosine receptor A2b [9]) [µM] | inhibition [10] [%] | inhibition at 10 µM [12] [%] | IC50 [13] [µM] | inhibition [14] [%] | Ki (Adenosine receptor A2a [19]) [µM] | Ki (Adenosine receptor A1 [21]) [µM] | SMILES | further results
3.03 | > 1 | 20 | 36 | 9.49 | 0.469 | > 10 | > 1 | 8 |  |  |  |  |  | C#CCn1c(=O)c2c(nc3n2CCCN3c2cccc(OC)c2)n(C)c1=O | Ratio Ki [2]: > 10
 | 13.3 |  |  | 16.7 | > 25 |  | 10 |  |  |  |  | 0.147 | > 25 | Cn1c(=O)c2c(nc3n2CCCN3c2ccc(F)cc2)n(C)c1=O | Ki (Adenosine receptor A2a [15]): 1.88 µM; Ki (Adenosine receptor A3 [16]): 13.3 µM; Ki (Adenosine receptor A2a [17]): 1.18 µM; Ki (Adenosine receptor A1 [18]): 16.7 µM; Ki (Adenosine receptor A2b [20]): 10 µM
